D1 mod: allosteric modulators of human D1 dopamine receptor | P21728 | HEK293 D1, CRE-luciferase, dopamine EC30 potentiation; actives deviate in either direction | B-score at 10 µM | 58,000 tested, 5.9% active;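 active = luminescence count or its row- and column-corrected plate score outside the 99.7% band of the plate's sample wells, on either side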
Target sequence (P21728 whole entry, looked up): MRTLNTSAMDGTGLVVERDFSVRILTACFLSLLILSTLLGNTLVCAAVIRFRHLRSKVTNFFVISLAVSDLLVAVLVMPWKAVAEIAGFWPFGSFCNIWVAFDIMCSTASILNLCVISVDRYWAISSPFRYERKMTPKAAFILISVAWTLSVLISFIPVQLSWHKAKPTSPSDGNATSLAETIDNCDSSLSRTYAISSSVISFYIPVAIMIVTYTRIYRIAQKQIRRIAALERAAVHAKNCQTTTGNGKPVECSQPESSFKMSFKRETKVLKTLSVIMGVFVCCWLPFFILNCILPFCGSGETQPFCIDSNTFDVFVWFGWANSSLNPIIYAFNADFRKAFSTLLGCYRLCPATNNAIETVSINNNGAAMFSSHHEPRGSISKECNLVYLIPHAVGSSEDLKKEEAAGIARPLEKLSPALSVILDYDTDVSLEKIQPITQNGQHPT
M1 ag: M1 muscarinic receptor agonism; B-score at 10 µM; 64,000 tested, 3% active; CHO-M1 cells, Fluo-4 calcium fluorescence, agonist mode; active compounds read high;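 active = fluorescence rise, raw or as B-score row- and column-corrected plate score, outside the 99.7% band of its plate's samples, either direction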
M1 antag: antagonists of rat M1 muscarinic receptor | P08482 | B-score at 10 µM | CHO-M1 cells, Fluo-4 calcium, ACh EC80 antagonist mode; active compounds read low | AID 628 | 64,000 tested, 3.4% active;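 active = calcium fluorescence response, raw or row-and-column corrected B-score, differing from the plate sample mean either way at a set confidence level, mostly lower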
TNAP act DEA: human TNAP activation, intermediate phosphate acceptor; P05186; purified TNAP, CDP-star luminescence, 100 mM DEA, 30 min; active compounds read high; scale: 0 levamisole-inhibited, 1 vehicle-only enzyme; activation factor at 20 µM; 64,000 tested, under 10 active;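 active = activation factor of at least 2 at 20 µM, relative to controls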
S1P1 ag pot: activates or potentiates agonism at human S1P1 receptor; AID 449; 56,000 tested, 0.57% active; P21453; activation, % at 9.5 µM; S1P1 CRE-bla cells, forskolin, beta-lactamase FRET, potentiator mode; S1P1 agonist co-added at EC20, 2 nM; 100% = saturating reference agonist, 0% = basal;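 active = activation above a cutoff set at the mean activation of all tested compounds plus 3 SD, cut at about 54% in these data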;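 also: forskolin at 4 µM as EC80 and the EC20 agonist is SEW2871; 100% = SEW2871 at its EC100 plus forskolin at EC80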
S1P3 agonist: S1P3 (human) receptor agonism | Q99500 | S1P3 NFAT-BLA reporter cells, FRET ratio; relative to 1 µM S1P, basal subtracted | activation, % at 4.5 µM | 60,000 tested, 0.1% active;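 active = activation above the screen-wide mean plus 3 SD, cut at about 4.5% in these data, passing the limit was not always enough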
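Assay system: stable CHO line with human S1P3, Gα16, NFAT-BLA reporter; Detection: FRET β-lactamase substrate fluorescence, excitation 405 nm, 460/535 nm emission ratio, background-subtracted; Read-out: percent activation versus median 1 µM S1P response, basal-subtracted, per plate; Incubation: cells plated overnight, compound 4 h 37 °C, substrate 2 h RT.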
M1 antag confirm: M1 muscarinic receptor (rat) antagonism, confirmed. shares compounds with M1 antag. CHO-M1 cells, Fluo-4 calcium, ACh EC80 antagonism; active compounds read low. calcium response (max-min fluorescence) at 10 µM. 1,700 tested, 43% active;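 active = calcium response below the same-plate mean of wells given acetylcholine alone at its 80%-effect dose, minus 3 SD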;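 also: raw fluorescence intensity difference in arbitrary instrument units and not normalized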
mGluR4 antag: selectivity test for M1 antagonists: human mGluR4 receptor. shares compounds with M1 antag. CHO-mGluR4 calcium flux, Fluo-4 fluorescence, glutamate EC80; active compounds read low. fluorescence response (max-min) at 10 µM. 1,700 tested, 0.9% active;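 active = fluorescence response below the plate's average for near-maximal glutamate wells, less 3 SD of those wells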;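 also: raw unnormalized fluorescence span taken in the window right after glutamate addition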
Active calls of the source: *; nt = no result given. In the library only some 11% were active in any assay of this set; here they are far more common.

SMILES	D1 mod	M1 ag	M1 antag	TNAP act DEA	S1P1 ag pot	S1P3 agonist	M1 antag confirm	mGluR4 antag
COC(=O)c1ccc(NC(=O)NS(=O)(=O)c2ccc(C)cc2)cc1	-0.043	nt	nt	1	-13	0	nt	nt
O=c1c2[nH]c3ccccc3c2ncn1CCN1CCNCC1	0.2	0.2	-3.1*	0.9	-2	-1	719	230
C=CCn1c(SCC(=O)OC)nc2sc3c(c2c1=O)CCN(C)C3	nt	0.03	-5.3*	0.9	-1	-2	198*	212
CCN1CCN(C(c2cccs2)C(C)NC(=O)c2cccnc2)CC1 (stereo not given)	-4.4*	-0.086	-1.4*	0.9	1	0	578*	239
CCCc1nc(SCc2ccccn2)c2c(=O)n(C)c(=O)n(C)c2n1	nt	-1.1	-1.4*	0.9	-18	-1	405*	204
CN1CCN(c2ccccc2NC(=O)c2ccc(OCc3ccccc3)cc2)CC1	-4.6*	4.2	-2.2*	0.9	-3	-1	403*	277
COc1ccc(N2CCN(CC(=O)Nc3nnc(-c4ccccc4)s3)CC2)cc1	-0.21	-0.57	0.78	0.9	-5	0	nt	nt
CC(=O)Nc1ccc(C(=O)CSc2nnc3scc(-c4ccccc4)n23)cc1	1.1	0.1	0.97	0.9	-24	-1	nt	nt
Cc1cc2n(n1)C(c1ccco1)Nc1ccccc1-2 (stereo not given)	nt	1.3	1.3	1	-3	0	nt	nt
N=C1C=CC=C2C1=NC1(CCCCC1)N2O	1.5	-1.1	-0.31	0.9	-10	2	nt	nt
Cc1cc(C)n(-c2c(F)c(F)c(CN3CCCCC3)c(F)c2F)n1	nt	0.028	-2.5*	0.8	-8	-1	640	187
Cc1cc(C)nc(N2CCC(C(=O)O)CC2)n1	-0.83	-0.38	0.28	0.9	6	0	nt	nt
CC(=O)N1C(=O)N(C)C2C1N(C)C(=O)N2C(C)=O (stereo not given)	0.052	0.3	1.4	0.9	-9	0	nt	nt
CCOc1ccc(S(=O)(=O)n2c(C)nc3ccccc32)cc1	-1.6	-0.073	-2.6*	0.9	-18	0	202*	243
Cc1ccc(S(=O)(=O)N2CCC(C(=O)N3CCC[C@H]3C(=O)NCc3ccco3)CC2)cc1	0.77	-0.18	-2.2*	0.9	8	-1	555*	210
Cc1cc2c(c(=O)o1)C(C13C=CC(CC1)C3)C(C#N)=C(N)O2 (stereo not given)	-1.4	-0.43	-0.059	1	4	-1	nt	nt
Cn1c(CCN2CCN(c3ccccc3)CC2)nc2cc(NC(=O)c3ccco3)ccc21	-2.5	0.59	-5.5*	0.9	18	0	125*	203
CCn1c2ccccc2c2nnc(SCC(=O)N3CC(C)OC(C)C3)nc21 (stereo not given)	-0.07	1	-0.018	0.9	-16	0	nt	nt
CCN1CCN(c2ccc(NC(=O)c3ccc4c(c3)OCO4)cc2)CC1	nt	0.068	-3*	0.9	14	0	398*	267
Cc1ccc(C(=O)CC2(O)C(=O)N(C)c3ccc(Br)cc32)c(C)c1 (stereo not given)	-0.16	-0.38	-2.2*	0.9	9	-2	642	186
CN(C)C(CNC(=O)CN1C(=O)NC2(CCc3ccccc32)C1=O)c1ccco1 (stereo not given)	-1.3	-0.47	-1.3	0.9	-1	0	nt	nt
CSC(=O)CC(=O)NC(=O)c1ccccc1	-0.17	-0.71	-0.62	1	4	0	nt	nt
CCS(=O)(=O)N1CCC(C(=O)NCCCN2CCCC2)CC1	-1.9	-0.29	0.32	1	5	0	nt	nt
CCNC(=O)C1CC(=O)N(Cc2ccc(F)cc2)C(=Nc2ccc(OC)cc2)S1 (stereo not given)	-1.6	-0.68	1.3	1	-16	-1	nt	nt

Assay outcomes (PubChem)
